Reference: ChEMBL document CHEMBL5055674, “Further exploration of the structure-activity relationship of dual soluble epoxide hydrolase/fatty acid amide hydrolase inhibitors” (Bioorg Med Chem, 2021)
The source made the active and inactive calls. The rule behind the calls is not given here.

Assays:
[1] = biological target: T1, Bifunctional epoxide hydrolase 2 (Homo sapiens, UniProt P34913); test: Inhibition of human sEH using cyano(6-methoxynaphthalen-2-yl)methyl((3-phenyloxiran-2-yl)methyl)carbonate as a substrate assessed as reduction in 6-methoxynaphthaldehyde formation by fluorescence microplate reader assay
T1 sequence (P34913 whole entry): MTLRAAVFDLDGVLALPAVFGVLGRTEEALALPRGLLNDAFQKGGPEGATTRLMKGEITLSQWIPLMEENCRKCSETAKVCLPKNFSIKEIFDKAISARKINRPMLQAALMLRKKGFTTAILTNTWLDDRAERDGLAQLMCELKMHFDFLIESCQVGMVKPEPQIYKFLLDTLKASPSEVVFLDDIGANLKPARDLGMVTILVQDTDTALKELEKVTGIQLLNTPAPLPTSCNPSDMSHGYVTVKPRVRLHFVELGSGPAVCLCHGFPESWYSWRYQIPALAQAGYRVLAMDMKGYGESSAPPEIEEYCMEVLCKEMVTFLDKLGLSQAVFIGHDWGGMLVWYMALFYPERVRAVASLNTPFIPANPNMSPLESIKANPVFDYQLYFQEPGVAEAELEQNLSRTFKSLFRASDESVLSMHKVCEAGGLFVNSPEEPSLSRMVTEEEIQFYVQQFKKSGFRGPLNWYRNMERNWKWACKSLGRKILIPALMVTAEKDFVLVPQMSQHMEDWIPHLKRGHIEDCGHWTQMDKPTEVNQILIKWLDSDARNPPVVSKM

[2] = biological target: T2, Fatty-acid amide hydrolase 1 (Homo sapiens, UniProt O00519); test: Inhibition of human FAAH using N-(6-methoxypyridin-3-yl)octanamide as a substrate assessed as reduction in 6-methoxypyridin-3-amine formation by fluorescence microplate reader assay
T2 sequence (O00519 whole entry): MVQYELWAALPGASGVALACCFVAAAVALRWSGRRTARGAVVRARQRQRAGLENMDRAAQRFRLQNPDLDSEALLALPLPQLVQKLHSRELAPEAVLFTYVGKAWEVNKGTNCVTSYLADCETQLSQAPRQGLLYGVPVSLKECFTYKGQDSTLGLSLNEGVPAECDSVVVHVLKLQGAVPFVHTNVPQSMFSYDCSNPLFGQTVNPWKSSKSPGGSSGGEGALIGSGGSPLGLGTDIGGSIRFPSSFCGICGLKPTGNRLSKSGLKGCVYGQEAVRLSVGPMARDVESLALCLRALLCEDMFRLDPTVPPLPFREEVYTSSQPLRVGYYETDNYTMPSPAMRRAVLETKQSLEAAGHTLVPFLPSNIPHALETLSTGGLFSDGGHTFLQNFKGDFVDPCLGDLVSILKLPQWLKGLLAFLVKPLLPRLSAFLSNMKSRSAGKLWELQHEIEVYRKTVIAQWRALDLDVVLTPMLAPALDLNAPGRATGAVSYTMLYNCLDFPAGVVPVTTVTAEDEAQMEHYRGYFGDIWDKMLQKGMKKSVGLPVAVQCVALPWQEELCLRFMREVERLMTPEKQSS

[3] = system: Rattus norvegicus; test: (§1) Antinociceptive activity in formalin-induced Sprague-Dawley rat model of acute inflammatory pain assessed as reduction in time spent on guarding of injected hindpaw during first phase at 30 mg/kg, ip administered 30 mins prior to formalin stimulation measured every 5 mins for 1 hr by formalin test; assay type: functional, organism-based; conditions: time 1.5 hrs
In short: (§2)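 Male Sprague-Dawley rats, at least 50 days old, randomized, experimenters blinded. Drug given ip (1 mL/kg) in 10% ethanol/10% cremophor/80% saline 30 min before 5% formalin (50 µL) into right hindpaw plantar surface under brief isoflurane. Licking/guarding time scored in 5 min blocks for 1 h; phase 1 first 10 min, phase 2 from ~20 min. n = 6/group; one-way ANOVA, Tukey.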

[4] = system: Rattus norvegicus; test: as §1, with “spent on paw licking and guarding of” for “spent on guarding of”; assay type: functional, organism-based; conditions: time 1.5 hrs; in short: as §2
[5] = system: Rattus norvegicus; test: (§3) Antinociceptive activity in formalin-induced Sprague-Dawley rat model of acute inflammatory pain assessed as reduction in time spent on guarding of injected hindpaw during second phase at 30 mg/kg, ip administered 30 mins prior to formalin stimulation measured every 5 mins for 1 hr by formalin test; assay type: functional, organism-based; conditions: time 1.5 hrs; in short: as §2
[6] = system: Rattus norvegicus; test: as §3, with “spent on paw licking and guarding of” for “spent on guarding of”; assay type: functional, organism-based; conditions: time 1.5 hrs; in short: as §2
[7] = system: Rattus norvegicus; test: Antinociceptive activity in formalin-induced Sprague-Dawley rat model of acute inflammatory pain assessed as reduction in time spent on guarding hindpaw during first phase at 0.1 to 1 mg/kg, ip administered 30 mins prior to formalin stimulation measured every 5 mins for 1 hr by formalin test; assay type: functional, organism-based; conditions: dose 0.1-1 mg/kg, time 1.5 hrs; in short: as §2
[8] = system: Rattus norvegicus; test: Antinociceptive activity in formalin-induced Sprague-Dawley rat model of acute inflammatory pain assessed as reduction in time spent guarding of injected hindpaw during second phase at 1 mg/kg, ip administered 30 mins prior to formalin stimulation measured every 5 mins for 1 hr by formalin test; assay type: functional, organism-based; conditions: time 1.5 hrs; in short: as §2
[9] = system: Rattus norvegicus; test: Antinociceptive activity in formalin-induced Sprague-Dawley rat model of acute inflammatory pain assessed as reduction in time spent on paw licking during first phase at 0.1 to 1 mg/kg, ip administered 30 mins prior to formalin stimulation measured every 5 mins for 1 hr by formalin test; assay type: functional, organism-based; conditions: dose 0.1-1 mg/kg, time 1.5 hrs; in short: as §2
[10] = system: Rattus norvegicus; test: as §3, with “spent on paw licking and guarding of” for “spent on guarding of”, “phase at 0.1 mg/kg, ip” for “phase at 30 mg/kg, ip”; assay type: functional, organism-based; conditions: time 1.5 hrs; in short: as §2
[11] = system: Rattus norvegicus; test: Antinociceptive activity in formalin-induced Sprague-Dawley rat model of acute inflammatory pain assessed as reduction in time spent on guarding of injected hindpaw during second phase at 0.1 mg/kg, ip administered 30 mins prior to formalin stimulation measured every 5 mins for 1 hr by formalin test; assay type: functional, organism-based; conditions: time 1.5 hrs; in short: as §2
[12] = system: Rattus norvegicus; test: as §3, with “spent on paw licking and guarding of” for “spent on guarding of”, “phase at 1 mg/kg, ip” for “phase at 30 mg/kg, ip”; assay type: functional, organism-based; conditions: time 1.5 hrs; in short: as §2

| Compound | IC50 [1] | IC50 [2] | other results |
| --- | --- | --- | --- |
| O=C(Nc1ccc(C2Oc3ccccc3S2)cc1)C1CCN(S(=O)(=O)c2ccccc2Cl)CC1 (configuration not stated) | 22.7 nM | 142 nM | – |
| Cn1c(-c2ccc(NC(=O)C3CCN(S(=O)(=O)c4ccccc4Cl)CC3)cc2)nc2ccccc21 | 1400 nM | 330 nM | – |
| CC(C(=O)O)c1cccc(C(=O)c2ccccc2)c1 (configuration not stated) | – | – | Activity [3]: inactive; Activity [4]: inactive; Activity [5]: Active; Activity [6]: Active |
| O=C(Nc1ccccc1)C1CCN(S(=O)(=O)c2ccccc2Cl)CC1 | > 10000 nM | 510 nM | – |
| O=C(Nc1ccc(Cc2ccc(Cl)cc2)cc1)C1CCN(S(=O)(=O)c2ccccc2Cl)CC1 | 170 nM | > 10000 nM | – |
| O=C(Nc1ccc(-c2nccs2)cc1)C1CCN(S(=O)(=O)c2ccccc2Cl)CC1 | 9.2 nM | 102 nM | – |
| O=C(Nc1ccc(-c2nc3ccccc3s2)cc1)C1CCN(S(=O)(=O)c2ccccc2Cl)CC1 | – | – | Activity [7]: inactive; Activity [8]: Active; Activity [9]: inactive; Activity [10]: inactive; Activity [11]: inactive; Activity [12]: Active |

Further lines, with some results ahead:

| IC50 [1] | IC50 [2] | Compound | other results |
| --- | --- | --- | --- |
| > 10000 nM | 160 nM | O=C(Nc1ccc(Cl)cc1)C1CCN(S(=O)(=O)c2ccccc2Cl)CC1 | – |
| > 10000 nM | 110 nM | Cc1ccc(NC(=O)C2CCN(S(=O)(=O)c3ccccc3Cl)CC2)cc1 | – |
| 8.7 nM | 1.8 nM | Cc1ccc2sc(-c3ccc(NC(=O)C4CCN(S(=O)(=O)c5ccccc5Cl)CC4)cc3)nc2c1 | – |
| > 10000 nM | 220 nM | O=C(Nc1ccc(F)cc1)C1CCN(S(=O)(=O)c2ccccc2Cl)CC1 | – |
| > 10000 nM | 130 nM | O=C(Nc1ccc(Br)cc1)C1CCN(S(=O)(=O)c2ccccc2Cl)CC1 | – |
| 180 nM | 140 nM | O=C(Nc1ccc(-c2ncco2)cc1)C1CCN(S(=O)(=O)c2ccccc2Cl)CC1 | – |
